This is an account of results in ChEMBL document CHEMBL1140884, “Oligodeoxyribonucleotide-based antagonists for Toll-like receptors 7 and 9” (2009).

The target in test [1] is T1, Toll-like receptor 9 (Mus musculus) (UniProt Q9EQU3).
T1 sequence (whole entry): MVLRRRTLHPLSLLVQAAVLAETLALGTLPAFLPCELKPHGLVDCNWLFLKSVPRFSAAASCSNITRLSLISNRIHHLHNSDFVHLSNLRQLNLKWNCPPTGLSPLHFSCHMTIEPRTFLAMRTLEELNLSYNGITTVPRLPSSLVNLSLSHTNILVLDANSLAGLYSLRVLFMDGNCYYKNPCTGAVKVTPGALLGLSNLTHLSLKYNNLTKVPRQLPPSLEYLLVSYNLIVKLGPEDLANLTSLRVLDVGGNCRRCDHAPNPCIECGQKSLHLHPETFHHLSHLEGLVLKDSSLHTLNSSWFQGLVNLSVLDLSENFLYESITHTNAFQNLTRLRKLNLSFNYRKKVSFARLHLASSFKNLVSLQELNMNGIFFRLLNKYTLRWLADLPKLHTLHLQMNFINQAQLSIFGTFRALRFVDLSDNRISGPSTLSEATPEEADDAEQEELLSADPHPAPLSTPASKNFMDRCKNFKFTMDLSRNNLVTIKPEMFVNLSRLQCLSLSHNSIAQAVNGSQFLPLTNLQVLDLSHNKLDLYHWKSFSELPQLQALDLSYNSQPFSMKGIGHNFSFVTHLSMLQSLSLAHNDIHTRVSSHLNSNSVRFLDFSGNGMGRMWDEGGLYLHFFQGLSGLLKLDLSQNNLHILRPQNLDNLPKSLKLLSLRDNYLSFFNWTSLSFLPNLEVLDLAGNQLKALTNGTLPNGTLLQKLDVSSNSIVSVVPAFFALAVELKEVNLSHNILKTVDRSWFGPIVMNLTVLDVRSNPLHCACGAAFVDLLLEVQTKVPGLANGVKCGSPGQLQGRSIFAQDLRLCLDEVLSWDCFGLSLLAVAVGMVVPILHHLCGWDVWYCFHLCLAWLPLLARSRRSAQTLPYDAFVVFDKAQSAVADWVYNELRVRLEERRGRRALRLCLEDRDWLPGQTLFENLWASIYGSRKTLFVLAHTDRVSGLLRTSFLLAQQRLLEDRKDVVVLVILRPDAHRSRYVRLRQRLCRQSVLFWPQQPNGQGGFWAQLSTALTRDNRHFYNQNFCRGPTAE
Nature of the test: Agonist activity at mouse TLR9 expressed in HEK293 cells assessed as activation of NF-kappaB at 10 ug/mL by SEAP reporter gene assay. It is filed as functional, cell-based. Summed up: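 HEK293 cells stably expressing mouse TLR9 were transiently transfected with a SEAP reporter for 6 h. Compounds were added at 10 µg/mL for 18 h. SEAP was read with Quanti-Blue substrate and expressed as fold change in NF-κB activity.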
In general terms: A reporter such as luciferase makes a cellular process visible.

The test system of test [2] is PBMC. Nature of the test: Inhibition of 5'-TCTGTCRTTCT-X-TCTTRCTGTCT-5'-induced human PBMC proliferation treated 72 hrs before induction. It is filed as functional, cell-based.
Test [3] deals with T1, Toll-like receptor 9 (Mus musculus). Nature of the test: Antagonist activity at mouse TLR9 expressed in HEK293 cells assessed as inhibition of 5'-CTATCTGTCGTTCTCTGT-3'-induced NF-kappaB activation by SEAP reporter gene assay. It is filed as functional, cell-based. Summed up:
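Mouse TLR9-HEK293 cells were transfected with a SEAP reporter for 6 h. They were then stimulated for 18 h with agonist (0.25 or 0.5 µg/mL) plus increasing antagonist concentrations or set agonist:antagonist ratios. Quanti-Blue read-out, reported as % NF-κB activity with agonist alone as 100%.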

For test [4], the system named is Mus musculus. Nature of the test: Induction of IP10 secretion in C57BL/6 mouse at 0.25 mg/kg, sc. Format: functional, organism-based. Also on record: dose 0.25 mg/kg. Summed up: (§1)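 Female C57BL/6 mice, 6–8 weeks old (n=3), were injected sc with single compounds at 0.25 or 20 mg/kg. Serum was collected by retro-orbital bleed 2 h later and cytokines were measured by Luminex mouse 20-plex assay.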

The test system of test [5] is Mus musculus. Nature of the test: Induction of IL6 secretion in C57BL/6 mouse at 0.25 mg/kg, sc. Format: functional, organism-based. Details: dose 0.25 mg/kg. Summed up: as §1
The subject of test [6] is Mus musculus. Nature of the test: Induction of IL12 secretion in C57BL/6 mouse at 0.25 mg/kg, sc. It is filed as functional, organism-based. Details: dose 0.25 mg/kg. Summed up:
as §1

Test [7] has as its target T1, Toll-like receptor 9 (Mus musculus). The test is described as follows: Agonist activity at TLR9 in mouse J774 cells assessed as of NF-kappaB activation. Format: functional, cell-based. Summed up:
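Murine J774 macrophages grown in DMEM with 10% FBS and plated at 5×10^6 cells/well. Nuclear extracts taken 1 h after agonist addition. NF-κB detected by EMSA on native polyacrylamide gels with autoradiography.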

In test [8] the test system is Mus musculus. Nature of the test: Induction of cytokine MCP1 secretion in C57BL/6 mouse at 0.25 mg/kg, sc. Format: functional, organism-based. Details: dose 0.25 mg/kg. Summed up: as §1
The test system of test [9] is Mus musculus. The test is described as follows: Induction of IL10 secretion in C57BL/6 mouse at 0.25 mg/kg, sc. Format: functional, organism-based. Also on record: dose 0.25 mg/kg. Summed up: as §1
The test system of test [10] is Mus musculus. Nature of the test: Induction of cytokine MIG secretion in C57BL/6 mouse at 0.25 mg/kg, sc. Details: dose 0.25 mg/kg. Format: functional, organism-based. Summed up:
as §1

The subject of test [11] is Mus musculus. Nature of the test: Induction of cytokine KC secretion in C57BL/6 mouse at 0.25 mg/kg, sc. Also on record: dose 0.25 mg/kg. Format: functional, organism-based. Summed up: as §1
Test [12] concerns Mus musculus. Nature of the test: Inhibition of 5'-TCTGACRTTCT-X-TCTTRCAGTCT-3'-induced IL12 production in C57BL/6 mouse pretreated before up to 48 hrs of induction at 10 mg/kg, sc. Format: functional, organism-based. Also on record: dose 10 mg/kg. Summed up:
(§2)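 C57BL/6 mice received antagonist or control 10 mg/kg sc, either with TLR9 agonist 0.25 mg/kg sc or up to 48 h before it. Serum IL-12 was measured 2 h after agonist. Two or three independent experiments; mean ± SEM, Student's t test versus PBS.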

Test [13] deals with Mus musculus. Nature of the test: Inhibition of 5'-TCTGACRTTCT-X-TCTTRCAGTCT-3'-induced IL12 production in C57BL/6 mouse at 10 mg/kg, sc. Format: functional, organism-based. Details: dose 10 mg/kg. Summed up:
as §2

The source made the active and inactive calls. The rule behind the calls is not given here.

For `CO[C@@H]1[C@H](OP(=O)(S)OC[C@H]2O[C@@H](n3ccc(N)nc3=O)C[C@@H]2OP(=O)(S)OC[C@H]2O[C@@H](n3cnc4c(=O)[nH]c(N)nc43)C[C@@H]2OP(=O)(S)OC[C@H]2O[C@@H](n3cc(C)c(=O)[nH]c3=O)C[C@@H]2OP(=O)(S)OC[C@H]2O[C@@H](n3cc(C)c(=O)[nH]c3=O)C[C@@H]2OP(=O)(S)OC[C@H]2O[C@@H](n3ccc(N)nc3=O)C[C@@H]2OP(=O)(S)OC[C@H]2O[C@@H](n3cc(C)c(=O)[nH]c3=O)C[C@@H]2OP(=O)(S)OC[C@H]2O[C@@H](n3ccc(N)nc3=O)C[C@@H]2OP(=O)(S)OC[C@H]2O[C@@H](n3cc(C)c(=O)[nH]c3=O)C[C@@H]2OP(=O)(S)OC[C@H]2O[C@@H](n3cnc4c(=O)[nH]c(N)nc43)C[C@@H]2OP(=O)(S)OC[C@H]2O[C@@H](n3cc(C)c(=O)[nH]c3=O)C[C@@H]2O)[C@@H](COP(=O)(S)O[C@H]2[C@@H](OC)[C@H](n3cnc4c(=O)[nH]c(N)nc43)O[C@@H]2COP(=O)(S)O[C@H]2C[C@H](n3cc(C)c(=O)[nH]c3=O)O[C@@H]2COP(=O)(S)O[C@H]2C[C@H](n3ccc(N)nc3=O)O[C@@H]2COP(=O)(S)O[C@H]2C[C@H](n3cc(C)c(=O)[nH]c3=O)O[C@@H]2COP(=O)(S)O[C@H]2C[C@H](n3cnc4c(N)ncnc43)O[C@@H]2COP(=O)(S)O[C@H]2C[C@H](n3cc(C)c(=O)[nH]c3=O)O[C@@H]2COP(=O)(S)O[C@@H]2C[C@@H](n3ccc(N)nc3=O)O[C@H]2CO)O[C@H]1n1ccc(=O)[nH]c1=O` (stereo not given in full), the outcome in [1] was inactive. For the same compound, the outcome in [2] and in test [3] was Active.
Consider `Cc1cn([C@H]2C[C@H](OP(=O)(S)OC[C@H]3O[C@@H](n4ccc(N)nc4=O)C[C@@H]3OP(=O)(S)OC[C@H]3O[C@@H](n4cc(C)c(=O)[nH]c4=O)C[C@@H]3OP(=O)(S)OC[C@H]3O[C@@H](n4cnc5c(=O)[nH]c(N)nc54)C[C@@H]3OP(=O)(S)OC[C@H]3O[C@@H](n4cnc5c(N)ncnc54)C[C@@H]3OP(=O)(S)OC[C@H]3O[C@@H](n4ccc(N)nc4=O)C[C@@H]3OP(=O)(S)OC[C@H]3O[C@@H](n4ccc5c(N)ncnc54)C[C@@H]3OP(=O)(S)OC[C@H]3O[C@@H](n4cc(C)c(=O)[nH]c4=O)C[C@@H]3OP(=O)(S)OC[C@H]3O[C@@H](n4cc(C)c(=O)[nH]c4=O)C[C@@H]3OP(=O)(S)OC[C@H]3O[C@@H](n4ccc(N)nc4=O)C[C@@H]3OP(=O)(S)OC[C@H]3O[C@@H](n4cc(C)c(=O)[nH]c4=O)C[C@@H]3OP(=O)(S)OCC(O)COP(=O)(S)O[C@H]3C[C@H](n4cc(C)c(=O)[nH]c4=O)O[C@@H]3COP(=O)(S)O[C@H]3C[C@H](n4ccc(N)nc4=O)O[C@@H]3COP(=O)(S)O[C@H]3C[C@H](n4cc(C)c(=O)[nH]c4=O)O[C@@H]3COP(=O)(S)O[C@H]3C[C@H](n4cc(C)c(=O)[nH]c4=O)O[C@@H]3COP(=O)(S)O[C@H]3C[C@H](n4ccc5c(=O)[nH]c(N)nc54)O[C@@H]3COP(=O)(S)O[C@H]3C[C@H](n4ccc(N)nc4=O)O[C@@H]3COP(=O)(S)O[C@H]3C[C@H](n4cnc5c(N)ncnc54)O[C@@H]3COP(=O)(S)O[C@H]3C[C@H](n4cnc5c(=O)[nH]c(N)nc54)O[C@@H]3COP(=O)(S)O[C@H]3C[C@H](n4cc(C)c(=O)[nH]c4=O)O[C@@H]3COP(=O)(S)O[C@H]3C[C@H](n4ccc(N)nc4=O)O[C@@H]3COP(=O)(S)O[C@H]3C[C@H](n4cc(C)c(=O)[nH]c4=O)O[C@@H]3CO)[C@@H](CO)O2)c(=O)[nH]c1=O` (stereo not given in full), for which the result in test [1], in test [4], in [5], in [6], in test [7] and in test [8] was Active. In addition, the result in test [9], in test [10] and in [11] was Active.
On to `CO[C@@H]1[C@H](OP(=O)(S)OC[C@H]2O[C@@H](n3cnc4c(N)ncnc43)[C@H](OC)[C@@H]2OP(=O)(S)OC[C@H]2O[C@@H](n3ccc(N)nc3=O)C[C@@H]2OP(=O)(S)OC[C@H]2O[C@@H](n3ccc(N)nc3=O)C[C@@H]2OP(=O)(S)OC[C@H]2O[C@@H](n3cc(C)c(=O)[nH]c3=O)C[C@@H]2OP(=O)(S)OC[C@H]2O[C@@H](n3cc(C)c(=O)[nH]c3=O)C[C@@H]2OP(=O)(S)OC[C@H]2O[C@@H](n3ccc(N)nc3=O)C[C@@H]2OP(=O)(S)OC[C@H]2O[C@@H](n3cc(C)c(=O)[nH]c3=O)C[C@@H]2OP(=O)(S)OC[C@H]2O[C@@H](n3ccc(N)nc3=O)C[C@@H]2OP(=O)(S)OC[C@H]2O[C@@H](n3cc(C)c(=O)[nH]c3=O)C[C@@H]2OP(=O)(S)OC[C@H]2O[C@@H](n3cnc4c(=O)[nH]c(N)nc43)C[C@@H]2OP(=O)(S)OC[C@H]2O[C@@H](n3cc(C)c(=O)[nH]c3=O)C[C@@H]2O)[C@@H](COP(=O)(S)O[C@H]2C[C@H](n3cc(C)c(=O)[nH]c3=O)O[C@@H]2COP(=O)(S)O[C@H]2[C@@H](O)[C@H](n3ccc(N)nc3=O)O[C@@H]2COP(=O)(S)O[C@H]2C[C@H](n3cc(C)c(=O)[nH]c3=O)O[C@@H]2COP(=O)(S)O[C@H]2C[C@H](n3cnc4c(N)ncnc43)O[C@@H]2COP(=O)(S)O[C@H]2C[C@H](n3cc(C)c(=O)[nH]c3=O)O[C@@H]2COP(=O)(S)O[C@@H]2C[C@@H](n3ccc(N)nc3=O)O[C@H]2CO)O[C@H]1n1ccc(N)nc1=O` (stereo not given in full), for which the outcome in test [1], in [12] and in test [13] was inactive.
